Experimental data taken from ChEMBL document CHEMBL4699492, “Discovery of Novel Pyrazolo[3,4-b] Pyridine Derivatives with Dual Activities of Vascular Remodeling Inhibition and Vasodilation for the Treatment of Pulmonary Arterial Hypertension” (J Med Chem, 2020).

What was measured:
[1] = Antiproliferative activity against HLF1 cells assessed as reduction in TGFbeta-induced cell proliferation measured after 48 hrs by CCK8 assay; assay type: functional, cell-based; conditions: Homo sapiens, HLF1, 48 h
Procedure, shortened: (§1)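 HPASMCs grown in high-glucose D-MEM with 20% FBS and HLF1 in D-MEM/F-12 (1:1) with 10% FBS. Cells stimulated with TGF-β (10 ng/mL) at 37 °C, 5% CO2, then exposed to a concentration range for 48 h. CCK-8 added for 4 h and absorbance read at 490 nm. IC50 derived from the curves.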

[2] = Antiproliferative activity against HPASMC assessed as reduction in TGFbeta-induced cell proliferation measured after 48 hrs by CCK8 assay; assay type: functional, tissue-based; conditions: Homo sapiens, Pulmonary Artery Smooth Muscle Cells; procedure, shortened: as §1
Aorta [3] = assay: Vasodilating activity in Sprague-Dawley rat aortic rings assessed as reduction in phenylephrine-induced contractions; assay type: functional, tissue-based
Procedure, shortened: (§2)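 Thoracic aorta from male SD rats (250-280 g) anesthetized with chloral hydrate, cut into 4 mm rings. Rings held in Krebs-Henseleit at 37 °C gassed with 95% O2/5% CO2, under 2 g resting tension, equilibrated 60 min, and precontracted with 10^-7 M phenylephrine. Cumulative concentrations of 3×10^-9 to 10^-6 M (final) applied. Percent relaxation of the initial contraction taken at 1 µM, and EC50 derived.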

Aorta [4] = assay: Vasodilating activity in Sprague-Dawley rat aortic rings assessed as reduction in phenylephrine-induced contractions at 1 uM relative to control; assay type: functional; procedure, shortened: as §2

| SMILES | EC50 (Aorta [3]) [µM] | IC50 [1] [µM] | IC50 [2] [µM] | Emax at 1 µM (Aorta [4]) [%] |
| --- | --- | --- | --- | --- |
| Cc1ccc(COc2nc3c(cc2-c2nc(N)cc(N)n2)c(C)nn3-c2ccccc2)cc1 |  | > 100 | 89.4 |  |
| Cc1nn(-c2ccccc2)c2nc(OCc3ccccc3)c(-c3nc(N)cc(N)n3)cc12 | 10.8 | 52.8 | 67.4 | 20.4 |
| Cc1nn(-c2ccccc2)c2nc(OCc3cccc(F)c3)c(-c3nc(N)cc(N)n3)cc12 | 0.36 | 67.7 | 68.4 | 59.9 |
| CCCCOC(=O)Nc1c(N)nc(-c2cc3c(C)nn(-c4ccccc4)c3nc2OCc2ccccc2F)nc1N | > 100 | 52.8 | 21.7 | 15.8 |
| Cc1nn(-c2ccccc2)c2nc(OCc3ccc(C(F)(F)F)cc3)c(-c3nc(N)cc(N)n3)cc12 | 1.6 | 31 | 20.4 | 43.4 |
| Cc1nn(-c2ccccc2)c2c1cc(-c1nc(N)c(N3CCOCC3)c(N)n1)c(=O)n2Cc1ccccc1F |  | > 100 | > 100 |  |

More lines, main results first:

| EC50 (Aorta [3]) [µM] | SMILES | IC50 [1] [µM] | IC50 [2] [µM] | Emax at 1 µM (Aorta [4]) [%] |
| --- | --- | --- | --- | --- |
| 0.79 | Cc1nn(-c2ccccc2)c2nc(OCc3ccccc3F)c(-c3nc(N)c(N4CCCCC4)c(N)n3)cc12 | > 100 | 53 | 47.8 |
| 8.2 | Cc1nn(-c2ccccc2)c2nc(OCc3ccccc3F)c(-c3nc(N)c(N4CCOCC4)c(N)n3)cc12 | > 100 | 25.2 | 28.7 |
| > 100 | Cc1nn(-c2ccccc2)c2nc(OCc3ccccc3F)c(-c3nc(N)c(N4CCOC4=O)c(N)n3)cc12 | 49.7 | 24.7 | 19.7 |
| 5.8 | COC(=O)Nc1c(N)nc(-c2cc3c(C)nn(-c4ccccc4)c3nc2OCc2ccccc2F)nc1N | > 100 | 25.5 | 31.4 |
| 2.2 | Cc1nn(-c2ccccc2)c2nc(OCc3ccccc3F)c(-c3nc(N)cc(N)n3)cc12 | 55.6 | 59.3 | 41.3 |
